From ChEMBL document CHEMBL1157249, “Alpha-glucosidase inhibitory anthranols, kenganthranols A-C, from the stem bark of Harungana madagascariensis” (J Nat Prod, 2006)
Calls of active or inactive are those of the source. No cut-off for these calls is given here.

How the values were obtained:
[1] = (§1) Inhibition of Saccharomyces sp. alpha glucosidase by spectrophotometry
In short: (§2)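 Yeast (Saccharomyces sp.) α-glucosidase, 250 units/mL, in 50 mM sodium phosphate buffer with 100 mM NaCl, pH 6.9, 37 °C; substrate […] p-nitrophenyl α-D-glucopyranoside. Hydrolysis followed continuously as absorbance increase at 400 nm. 1-Deoxynojirimycin (0.425 mM) and acarbose (0.78 mM) served as positive controls. Modified literature method.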

Saccharomyces [2] = test: as §1; in short: as §2
Saccharomyces [3] = test: Inhibition of Saccharomyces sp. alpha glucosidase at 800 uM by spectrophotometry

IC50 [1]	Activity (Saccharomyces [2])	Activity (Saccharomyces [3])	Structure (SMILES)
6.3 µM	Dose-dependent effect		CC(C)=CCc1c(O)c(CC=C(C)C)c2c(c1O)C(=O)c1c(O)cc(C)c(CC=C(C)C)c1C2O (stereo not given) [KENGANTHRANOL B]
6 µM	Dose-dependent effect		CC(C)=CCc1c(C)cc(O)c2c(O)c3c(cc12)C(CC=C(C)C)(CC=C(C)C)C(O)=CC3=O [HARUNGANIN]
426 µM			OC[C@H]1NC[C@H](O)[C@@H](O)[C@@H]1O [DUVOGLUSTAT]
21.9 µM	Dose-dependent effect		COC1c2c(CC=C(C)C)c(C)cc(O)c2C(=O)c2c(O)cc3c(c21)CC(C(C)(C)O)O3 (stereo not given) [KENGANTHRANOL C]
12 µM	Dose-dependent effect		CC(C)=CCc1c(C)c(CC=C(C)C)c2c(c1O)C(=O)c1c(O)cc(O)c(CC=C(C)C)c1C2 [HARUNGANOL B]
192 µM	Dose-dependent effect		COc1cc(O)c2c(c1)C(=O)c1cc(C)cc(O)c1C2=O [PHYSCION]
		inactive	O=c1c2cc(O)ccc2oc2cccc(O)c12
		inactive	COc1cc2c(c(O)c1/C=C/C(C)C)C(=O)c1c(O)cc(C)cc1C2=O
		inactive	COc1cc2c(c(O)c1CC(=O)C(C)C)C(=O)c1c(O)cc(C)cc1C2=O
780 µM			C[C@H]1O[C@H](O[C@H]2[C@H](O)[C@@H](O)[C@@H](O[C@H]3[C@H](O)[C@@H](O)C(O)O[C@@H]3CO)O[C@@H]2CO)[C@H](O)[C@@H](O)[C@@H]1N[C@H]1C=C(CO)C(O)[C@H](O)[C@H]1O (single isomer, unassigned) [ACARBOSE]
